Where no end group is shown, it is not given here.

The source of these data is publication PMC2978626 (The Journal of Biological Chemistry, 2010).

In assay [1] the target is ^8F1^9F1 (module pair of fibronectin, Fn precursor residues 516–608) (Homo sapiens, UniProt P02751). The assay is described as follows: ITC, binding to ^8F1^9F1. The following applies: 10 mM NaH2PO4/K2HPO4, pH 7.4, 25 °C, FnZ peptide 2.97 mM, Fn domain 0.24 mM. The gist of the method:
(§1)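 Cell held GBD (proteolytic Fn fragment, dialysed into buffer) or ⁸F1⁹F1 (Pichia-expressed, Endo Hf-trimmed glycans). Syringe held uncapped synthetic test peptide at 10–20× the cell concentration. Both were degassed at 20 °C for 15 min. 2 μl preinjection, then 39 × 7 μl injections at 0.5 μl/s, 307 rpm, 360 s spacing. Averaged heats from a separate peptide-into-buffer run were subtracted; one-site binding fit.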
A general note: Isothermal titration calorimetry measures the heat released or taken up as one component is titrated into another.

In assay [2] the target is GBD (gelatin-binding domain of fibronectin) (Homo sapiens, UniProt P02751). The assay is described as follows: ITC, binding to GBD. The essentials:
as §1

The target of assay [3] is recombinant fibronectin 100-kDa N-terminal fragment (human). The experiment in a line: ITC.
For assay [4], the target named is gelatin-binding domain (GBD) of fibronectin, proteolytic fragment (human). The experiment in a line: ITC.
Setting [5] is: ITC, 10 mM NaH2PO4/K2HPO4, pH 7.4, 25 °C, FnZ peptide 0.11 mM, Fn domain 0.01 mM.

Sequence of GBD (gelatin-binding domain of fibronectin) (P02751 308-608 limits assumed): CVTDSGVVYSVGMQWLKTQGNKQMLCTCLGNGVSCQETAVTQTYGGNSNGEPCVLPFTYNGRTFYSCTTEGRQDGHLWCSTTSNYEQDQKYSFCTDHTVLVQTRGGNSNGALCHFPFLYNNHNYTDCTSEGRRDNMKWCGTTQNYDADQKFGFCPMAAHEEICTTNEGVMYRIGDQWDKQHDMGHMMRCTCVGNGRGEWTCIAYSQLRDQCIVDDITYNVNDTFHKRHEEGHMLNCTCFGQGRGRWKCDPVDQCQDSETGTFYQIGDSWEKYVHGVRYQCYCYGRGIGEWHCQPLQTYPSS
Sequence of ^8F1^9F1 (module pair of fibronectin, Fn precursor residues 516–608) (P02751 516-608): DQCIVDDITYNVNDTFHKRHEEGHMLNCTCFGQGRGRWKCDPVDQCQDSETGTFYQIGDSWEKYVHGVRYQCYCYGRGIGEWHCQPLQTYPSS

As to RNPHLMGIGGGLAGESGETTPK [FnZ peptide], the ΔH was -29.8 kcal/mol in assay [1] and -17.7 kcal/mol in assay [2] (setting [5]). The ΔS in assay [1] is given as −77.2 cal/mol K^−1; in assay [2] (setting [5]), −30.8 cal/mol K^−1. In assay [2], this molecule yielded a Kd of 540 ± 40 nM.

B1: FnZ(370-428), recombinant fragment of the fibronectin-binding protein FnZ from S. zooepidemicus (domain or fragment)
chain: GPLGSRNPHLMGIGGGLAGESGETTPKPGQTGGQGPVIETTEDTQKGMSGQSGGTIESENTKKP
Take B1: in assay [3], the Kd is 0.8 nM, the dH was -54.6 kcal/mol and the stoichiometry N is 1.06.
On to H-RNPHLMGIGGGLAGESGETTPK-OH [FnZ synthetic peptide, residues 370-391], for which, in assay [4], the Kd is 540 nM and the dH is -17.7 kcal/mol.

For orientation: Kd means a measure of binding affinity in units of concentration. As usually defined, the stoichiometry N is a count of units in the complex or per binding partner.
